How the values were obtained:
[1] = species on record: Rattus norvegicus; experiment: Resting membrane potential determined in rat extensor digitorum longus(EDL) muscle fibers at a concentration of 230 uM; type: functional
Outline: (§1)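 Male Wistar rat (180–220 g) EDL muscles in Ringer's bath at 30 ± 1 °C, pH 7.3–7.4. Two intracellular microelectrodes (current electrode within 100 μm of voltage electrode). Square-wave constant-current pulses applied after holding at -80 mV. Latency = maximum delay to action potential onset; threshold = minimal long-pulse current for one spike; spikes = maximum with strong depolarization. Mean ± SEM; Student's t test.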

[2] = species on record: Rattus norvegicus; experiment: Minimal current intensity for a long pulse for a single action potential in rat extensor digitorum longus(EDL) muscle fibers was determined at a concentration of 230 uM; type: functional; outline: as §1
[3] = species on record: Rattus norvegicus; experiment: Maximum number of spikes elicited by strong depolarizing pulses in rat extensor digitorum longus(EDL) muscle fibers was determined at a concentration of 230 uM; type: functional; outline: as §1
[4] = species on record: Rattus norvegicus; experiment: Latency in rat extensor digitorum longus(EDL) muscle fibers was determined at a concentration of 230 uM; type: functional; outline: as §1
[5] = species on record: Rattus norvegicus; experiment: Number of fibres over number of preparation sampled was determined at a concentration of 230 uM; type: functional
[6] = species on record: Rattus norvegicus; experiment: Maximum number of spikes elicited by strong depolarizing pulses in rat extensor digitorum longus(EDL) muscle fibers was determined at a concentration of 92 uM; type: functional; outline: as §1
[7] = species on record: Rattus norvegicus; experiment: Minimal current intensity for a long pulse for a single action potential in rat extensor digitorum longus(EDL) muscle fibers was determined at a concentration of 92 uM; type: functional; outline: as §1
[8] = species on record: Rattus norvegicus; experiment: Latency was determined in rat extensor digitorum longus(EDL) muscle fibers at a concentration of 92 uM; type: functional; outline: as §1
[9] = species on record: Rattus norvegicus; experiment: Number of fibres over number of preparation sampled was determined at a concentration of 92 uM; type: functional
[10] = species on record: Rattus norvegicus; experiment: Concentration required to block 50% chloride conductance in rat extensor digitorum longus(EDL) muscle fibers; type: functional, organism-based
Outline: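 Male Wistar rats (180–220 g); EDL muscles in bath at 30 ± 1 °C, perfused with Ringer's (normal or Cl⁻-free methyl sulfate) containing compound, pH 7.3–7.4, from 10^-3 g/mL stocks in 1% NaHCO3. Intracellular microelectrode cable analysis; GCl = mean Gm − mean GK. Three or more concentrations (5–230 μM); curves fit to single-site binding by nonlinear least squares, IC50 ± SD.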

[11] = species on record: Rattus norvegicus; experiment: Resting membrane potential determined in rat extensor digitorum longus(EDL) muscle fibers at a concentration of 92 uM; type: functional; outline: as §1
[12] = species on record: Rattus norvegicus; experiment: Minimal current intensity for a long pulse for a single action potential in rat extensor digitorum longus muscle fibers was determined at a concentration of 20 uM; type: functional; outline: as §1
[13] = species on record: Rattus norvegicus; experiment: Latency in rat extensor digitorum longus(EDL) muscle fibers was determined at a concentration of 20 uM; type: functional; outline: as §1
[14] = species on record: Rattus norvegicus; experiment: Number of fibres over number of preparation sampled was determined at a concentration of; type: functional
[15] = species on record: Rattus norvegicus; experiment: Resting membrane potential determined in rat extensor digitorum longus(EDL) muscle fibers at a concentration of 20 uM; type: functional; outline: as §1
[16] = species on record: Rattus norvegicus; experiment: Maximum number of spikes elicited by strong depolarizing pulses in rat extensor digitorum longus muscle fibers was determined at a concentration of 20 uM; type: functional; outline: as §1
[17] = species on record: Rattus norvegicus; experiment: Resting membrane potential in rat extensor digitorum longus(EDL) muscle fibers was determined at a concentration of 230 uM; type: functional
Outline: (§2)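 EDL fibres from male Wistar rats (180–220 g), in Ringer's at 30 ± 1 °C, pH 7.3–7.4, drug diluted from bicarbonate stock. Two intracellular microelectrodes within 100 μm; fibre held at -80 mV by holding current, then square-wave constant-current depolarizing pulses. Read-outs: resting potential, latency to action potential, threshold current (long pulse), maximal spike number; mean ± SEM, fibres/preparations counted; Student's t test.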

[18] = species on record: Rattus norvegicus; experiment: Latency in rat extensor digitorum longus(EDL) muscle fibers was determined at a concentration of 92 uM; type: functional; outline: as §2
[19] = species on record: Rattus norvegicus; experiment: Resting membrane potential in rat extensor digitorum longus(EDL) muscle fibers was determined at a concentration of 92 uM; type: functional; outline: as §2
[20] = species on record: Rattus norvegicus; experiment: Maximum number of spikes elicited by strong depolarizing pulses in rat extensor digitorum longus muscle fibers was determined at a concentration of 92 uM; type: functional; outline: as §2
[21] = species on record: Rattus norvegicus; experiment: Maximum number of spikes elicited by strong depolarizing pulses in rat extensor digitorum longus(EDL) muscle fibers was determined at a concentration of 20 uM; type: functional; outline: as §2
[22] = species on record: Rattus norvegicus; experiment: Number of fibres over number of preparation sampled was determined at a concentration of 20 uM; type: functional; outline: as §2
[23] = species on record: Rattus norvegicus; experiment: Minimal current intensity for a long pulse for a single action potential in rat extensor digitorum longus(EDL) muscle fibers was determined at a concentration of 20 uM; type: functional; outline: as §2
[24] = tested on: Rattus norvegicus; experiment: Concentration to block chloride membrane conductance (G Cl) in rat extensor digitorum longus (EDL) muscle fibers (in vivo and in vitro); type: functional, organism-based
Outline: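 Male Wistar rats 180–220 g; EDL muscles in bath at 30 ± 1 °C, perfused with Ringer's (normal or Cl⁻-free methyl sulfate), pH 7.3–7.4; compounds from 10^-3 g/mL stock in 1% NaHCO3, tested 5–230 μM. Intracellular microelectrode cable analysis; GCl = mean Gm minus mean GK; ≥3 concentrations; single-site binding fit by nonlinear least squares gives IC50 ± SD.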

With C[C@@H](Oc1ccc(Cl)cc1)C(=O)O the Resting potential [1] was 73 -mV, the Threshold current [2] was 90 nA and the No. of spikes [3] was 6.5. It also gave a Latency [4] of 6.2 ms and a Fibers/preparations [5] of 8.
CC(Oc1ccc(Cl)cc1)C(=O)O (racemic) was tested, and the No. of spikes [6] was 12.5, the Threshold current [7] was 79.1 nA and the Latency [8] was 24.3 ms. For the same compound, the Fibers/preparations [9] was 18, the IC50 [10] was 81 µM and the Resting potential [11] was 74 -mV.
For C[C@H](Oc1ccc(Cl)cc1)C(=O)O, the Threshold current [12] was under 65 nA, the IC50 [10] was 12 µM and the Latency [13] was under 45.5 ms. For the same compound, the Fibers/preparations [14] was 15, the Resting potential [15] was 70 -mV and the No. of spikes [16] was under 18.
For CC[C@@H](Oc1ccc(Cl)cc1)C(=O)O, the Resting potential [17] was 70 -mV, the Threshold current [2] was 121 nA and the No. of spikes [3] was 6.5. It also gave a Latency [4] of 5.2 ms and a Fibers/preparations [5] of 13.
In the case of CCC(Oc1ccc(Cl)cc1)C(=O)O (racemic), the Latency [18] is reported as under 18.3 ms, the Threshold current [7] is reported as 67.3 nA and the Resting potential [19] is reported as < 65 -mV. The Fibers/preparations [9] was 12, the No. of spikes [20] was under 15.6 and the IC50 [10] was 44 µM.
CC[C@H](Oc1ccc(Cl)cc1)C(=O)O showed a No. of spikes [21] of under 15, a Fibers/preparations [22] of 8 and a Threshold current [23] of 65 nA. The IC50 [10] was 10.3 µM, the Latency [13] was under 30.2 ms and the Resting potential [15] was 68 -mV.
In the case of CC(C)(Oc1ccc(Cl)cc1)C(=O)O [CLOFIBRIC ACID], the IC50 [24] is reported as 205 µM.

— ChEMBL document CHEMBL1123790, “Stereospecificity of the chloride ion channel: the action of chiral clofibric acid analogues” (J Med Chem, 1987)
